Measurements reported in ChEMBL document CHEMBL3616379, “From carbohydrates to drug-like fragments: Rational development of novel α-amylase inhibitors” (Bioorg Med Chem, 2015).
Calls of active or inactive are those of the source. The calls are words filed in the database; no cut-off is given here.

target: T1, Alpha amylase (Homo sapiens, UniProt P0DUB6); assay: (§1) Inhibition of alpha-amylase (unknown origin) relative to control; details: not given
T1 sequence (P0DUB6 whole entry): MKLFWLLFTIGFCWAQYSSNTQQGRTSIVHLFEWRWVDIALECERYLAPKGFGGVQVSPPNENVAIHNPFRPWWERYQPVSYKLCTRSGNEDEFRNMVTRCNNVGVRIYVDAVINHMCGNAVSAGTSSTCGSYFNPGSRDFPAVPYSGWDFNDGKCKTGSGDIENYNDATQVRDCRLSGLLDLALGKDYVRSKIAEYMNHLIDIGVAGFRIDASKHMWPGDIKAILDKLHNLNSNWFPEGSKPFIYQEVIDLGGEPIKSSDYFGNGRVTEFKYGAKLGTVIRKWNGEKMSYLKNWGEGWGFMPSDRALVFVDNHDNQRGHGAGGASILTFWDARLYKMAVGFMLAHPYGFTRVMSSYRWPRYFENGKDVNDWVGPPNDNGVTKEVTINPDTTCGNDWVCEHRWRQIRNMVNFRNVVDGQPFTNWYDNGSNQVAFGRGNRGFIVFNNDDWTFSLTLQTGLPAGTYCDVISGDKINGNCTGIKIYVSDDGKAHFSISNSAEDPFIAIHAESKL

Compound	IC50
O=C(O)CCc1ccc(O)c(O)c1 [DIHYDROCAFFEIC ACID]	> 14000 µM
O=C(/C=C/c1ccc(O)c(O)c1)O[C@@H]1C[C@](O)(C(=O)O)C[C@@H](OC(=O)/C=C/c2ccc(O)c(O)c2)[C@H]1O	390 µM
COc1cc(/C=C/C(=O)O)ccc1O [FERULATE]	> 5000 µM
O=C(O)c1cccc(O)c1O [2,3-DIHYDROXYBENZOIC ACID]	> 7000 µM
O=C(O)/C=C/c1ccc(O)c(O)c1 [CAFFEIC ACID]	4800 µM
O=c1cc(-c2ccc(O)c(O)c2)oc2cc(O[C@@H]3O[C@H](CO)[C@@H](O)[C@H](O)[C@H]3O)cc(O)c12 [GALUTEOLIN]	280 µM
O=C(/C=C/c1ccc(O)c(O)c1)O[C@@H]1C[C@@](OC(=O)/C=C/c2ccc(O)c(O)c2)(C(=O)O)C[C@@H](O)[C@@H]1O [CYNARIN]	> 2000 µM
O=C1C[C@@H](c2ccc(O)cc2)Oc2cc(O)cc(O)c21 [NARINGENIN]	1800 µM
O=c1ccc2cc(O[C@@H]3O[C@H](CO)[C@@H](O)[C@H](O)[C@H]3O)c(O)cc2o1 [ESCULIN]	1670 µM
COc1cc(/C=C/C(=O)O)cc(OC)c1O [SINAPINATE]	> 6500 µM
COc1cc2ccc(=O)oc2cc1O [SCOPOLETIN]	1300 µM
O=C(O)[C@]1(O)C[C@@H](O)[C@@H](O)[C@H](O)C1 [QUINIC ACID]	13000 µM
O=C(/C=C/c1ccc(O)c(O)c1)O[C@H](Cc1ccc(O)c(O)c1)C(=O)O [ROSMARINIC ACID]	1400 µM
Oc1cc(O)c2c(c1)O[C@H](c1ccc(O)c(O)c1)[C@H](O)C2 [(-)-EPICATECHIN]	3500 µM
COc1ccc(CCC(=O)O)cc1OC	> 12000 µM
O=C(O)c1ccc(O)c(O)c1 [PROTOCATECHUIC ACID]	> 10000 µM

target: Alpha amylase (Homo sapiens) (UniProt P0DUB6); assay: as §1; set-up: concentration or dose not given beside the values; details: concentration not given here

Compound	inhibition
C[C@@H]1O[C@@H](O[C@H]2[C@H](Oc3cc(O)c4c(c3)O[C@H](c3ccc(O)cc3)CC4=O)O[C@H](CO)[C@@H](O)[C@@H]2O)[C@H](O)[C@H](O)[C@H]1O	0%
C[C@@H]1O[C@@H](OC[C@H]2O[C@@H](Oc3c(-c4ccc(O)c(O)c4)oc4cc(O)cc(O)c4c3=O)[C@H](O)[C@@H](O)[C@@H]2O)[C@H](O)[C@H](O)[C@H]1O	20.1%
O=c1cc(-c2ccccc2)oc2cc(O)cc(O)c12	5%
Oc1cc(O)c2c(c1)O[C@@H](c1ccc(O)c(O)c1)[C@H](O)C2	16%
O=c1cc(-c2ccc(O)cc2)oc2cc(O)cc(O)c12	12.4%
C[C@@H]1O[C@@H](Oc2c(-c3ccc(O)c(O)c3)oc3cc(O)cc(O)c3c2=O)[C@H](O)[C@H](O)[C@H]1O	37.6%
OC[C@H]1O[C@@H](Oc2ccc(O)cc2)[C@H](O)[C@@H](O)[C@@H]1O	30%
O=c1c(O[C@@H]2O[C@H](CO)[C@@H](O)[C@H](O)[C@H]2O)c(-c2ccc(O)c(O)c2)oc2cc(O)cc(O)c12	12.2%
Oc1cc(O)c2cc(O)c(-c3ccc(O)c(O)c3)[o+]c2c1	12%
O=c1ccc2cc(O)c(O)cc2o1	17.4%

target: T2, Alpha-amylase 1A (Homo sapiens, UniProt P0DUB6); assay: Inhibition of human salivary alpha-amylase using GalG2CNP as substrate by UV-Vis spectrophotometric analysis; details: not given
T2 sequence (P0DUB6 whole entry): T1 sequence (P0DUB6 whole entry)

Compound	IC50
Cc1cc(C=O)c(O)c(/C=N/N=C(/N/N=C/c2cc(C)cc(C=O)c2O)SCc2ccccc2)c1	ND(Insoluble)

same assay, conditions: read-out: IC50

Compound	IC50
O=C(O)c1ccc(Nc2nc(-c3ccc(O)cc3O)cs2)cc1	680 µM
Oc1ccc(Nc2nc(-c3ccc(O)cc3O)cs2)cc1	138 µM
Cc1ccc(-c2csc(Nc3ccc(O)cc3)n2)cc1	735 µM
Oc1ccc(Nc2nc(-c3ccc(Cl)cc3)cs2)cc1	1040 µM
Nc1ccc(Nc2nc(-c3ccc(Cl)cc3Cl)cs2)cc1	270 µM
Oc1ccc(Nc2nc(-c3ccccc3)cs2)cc1	1270 µM
COc1cc(Br)cc(/C=C2/SC(Nc3cccc(C(=O)O)c3)=NC2=O)c1O	260 µM
CC(=O)N1CCN(C2=NC(=O)/C(=C\c3ccccc3O)S2)CC1	700 µM
COc1cccc(NC(=N)Nc2nc(O)cc(CSc3ccccn3)n2)c1	330 µM
Cc1[nH]nc(-c2ccc(O)cc2O)c1Oc1ccc(C(=O)O)cc1	4000 µM
C/C(=N\NC(=O)CCC(=O)Nc1ccccc1C)c1ccc(O)cc1O	850 µM
O=C(O)c1cccc(N2C(=O)/C(=C/c3ccccc3O)SC2=S)c1	62 µM
Oc1ccc(Nc2nc(-c3ccc(O)cc3)cs2)cc1	492 µM
O=C(O)c1ccc(Nc2nc(-c3ccc(O)cc3O)cs2)cc1O	642 µM
O=C1S/C(=C\c2cc(Cl)ccc2O)C(=O)N1Cc1cccc([N+](=O)[O-])c1	50 µM
CC(O)CNCCNCc1ccc(-c2ccccc2F)o1 (stereo not given)	1000 µM
CCc1cc(-c2n[nH]c(C(=O)O)c2-c2ccc3c(c2)OCO3)c(O)cc1O	4000 µM
Cc1ccc(O)c(Cc2cc(C)cc(Cc3cc(C)ccc3O)c2O)c1	200 µM
COc1cccc(C2NC(c3cccc(OC)c3O)C([N+](=O)[O-])C(C)(C)C2[N+](=O)[O-])c1O (stereo not given)	300 µM
COc1ccc(Nc2nc(-c3ccccc3O)cs2)cc1	40 µM

target: T3, Alpha-amylase 1A (Homo sapiens) (UniProt P0DUB6); assay: Potency index, ratio of BAS 04880564 IC50 to compound IC50 for human salivary alpha-amylase; details: not given
T3 sequence (whole entry): T1 sequence (P0DUB6 whole entry)

Compound	Ratio IC50
Nc1ccc(Nc2nc(-c3ccc(Cl)cc3Cl)cs2)cc1	0.51
COc1cc(Br)cc(/C=C2/SC(Nc3cccc(C(=O)O)c3)=NC2=O)c1O	0.53
O=C(O)c1cccc(N2C(=O)/C(=C/c3ccccc3O)SC2=S)c1	2.22
O=C1S/C(=C\c2cc(Cl)ccc2O)C(=O)N1Cc1cccc([N+](=O)[O-])c1	2.76
COc1ccc(Nc2nc(-c3ccccc3O)cs2)cc1	3.45

target: T4, Pancreatic alpha-amylase (Homo sapiens, UniProt P04746); assay: Inhibition of human pancreatic alpha-amylase; details: not given
T4 sequence (P04746 whole entry): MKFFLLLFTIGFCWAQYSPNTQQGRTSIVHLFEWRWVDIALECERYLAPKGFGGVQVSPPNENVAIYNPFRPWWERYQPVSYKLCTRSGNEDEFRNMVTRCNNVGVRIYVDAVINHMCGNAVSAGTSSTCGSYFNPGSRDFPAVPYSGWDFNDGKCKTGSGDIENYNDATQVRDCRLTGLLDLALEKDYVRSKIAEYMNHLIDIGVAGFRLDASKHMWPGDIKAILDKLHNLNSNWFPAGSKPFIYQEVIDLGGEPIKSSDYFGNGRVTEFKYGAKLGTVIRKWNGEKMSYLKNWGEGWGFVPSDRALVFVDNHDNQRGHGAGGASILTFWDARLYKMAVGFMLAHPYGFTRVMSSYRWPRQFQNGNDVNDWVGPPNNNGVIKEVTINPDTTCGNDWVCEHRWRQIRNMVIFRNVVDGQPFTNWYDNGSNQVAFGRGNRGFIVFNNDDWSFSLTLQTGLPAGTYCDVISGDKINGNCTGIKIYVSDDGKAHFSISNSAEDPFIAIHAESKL

Compound	Ki
C[C@H]1O[C@H](O[C@H]2[C@H](O)[C@@H](O)[C@@H](OC[C@H]3O[C@@H](O)[C@H](O)[C@@H](O)[C@@H]3O)O[C@@H]2CO)[C@H](O)[C@@H](O)[C@@H]1N[C@H]1C=C(CO)[C@@H](O)[C@H](O)[C@H]1O	0.012 µM

target: T3, Alpha-amylase 1A (Homo sapiens); assay: Competitive inhibition of human salivary alpha-amylase using GalG2CNP as substrate by Lineweaver-Burk plot analysis; details: not given
Procedure, shortened: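 Inhibition mode assigned from Lineweaver-Burk plots. Human salivary α-amylase (2 nM) started reactions containing GalG2CNP (0.75–4 mM) and inhibitor in DMSO, in 50 mM MES pH 6.0 with 5 mM Ca(OAc)2, 51.5 mM NaCl, 152 mM NaN3 at 37°C. Rates from continuous 400 nm absorbance of released CNP.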

Compound	Inhibition mode
Oc1ccc(Nc2nc(-c3ccc(O)cc3O)cs2)cc1	Active
O=C1S/C(=C\c2cc(Cl)ccc2O)C(=O)N1Cc1cccc([N+](=O)[O-])c1	Active
Cc1ccc(O)c(Cc2cc(C)cc(Cc3cc(C)ccc3O)c2O)c1	Active

target: T4, Pancreatic alpha-amylase; assay: Inhibition of human pancreatic alpha-amylase expressed in Pichia pastoris using amylase as substrate preincubated with substrate for 10 mins followed by protein addition measured every 5 mins by Dixon plot analysis; details: not given

Compound	Ki
CC1OC(OC2C(CO)OC(OC3C(CO)OC(O)C(O)C3O)C(O)C2O)C(O)C(O)C1NC1C=C(CO)C(OC2OC(CO)C(OC3OC(CO)C(O)C(O)C3O)C(O)C2O)C(O)C1O (stereo not given)	1.25 µM
C[C@H]1O[C@H](O[C@H]2[C@H](O)[C@@H](O)[C@@H](O[C@H]3[C@H](O)[C@@H](O)[C@@H](O[C@H]4[C@H](O)[C@@H](O)[C@@H](O[C@H]5[C@H](O)[C@@H](O)[C@@H](O)O[C@@H]5CO)O[C@@H]4CO)O[C@@H]3CO)O[C@@H]2CO)[C@H](O)[C@@H](O)[C@@H]1N[C@H]1C=C(CO)[C@@H](O[C@H]2O[C@H](CO)[C@@H](O[C@H]3O[C@H](C)[C@@H](N[C@H]4C=C(CO)[C@@H](O[C@H]5O[C@H](CO)[C@@H](O[C@H]6O[C@H](C)[C@@H](N[C@H]7C=C(CO)[C@@H](O)[C@H](O)[C@H]7O)[C@H](O)[C@H]6O)[C@H](O)[C@H]5O)[C@H](O)[C@H]4O)[C@H](O)[C@H]3O)[C@H](O)[C@H]2O)[C@H](O)[C@H]1O	0.0143 µM
C[C@H]1O[C@H](O[C@H]2[C@H](O)[C@@H](O)[C@@H](O[C@H]3[C@H](O)[C@@H](O)[C@@H](O[C@H]4[C@H](O)[C@@H](O)[C@@H](O[C@H]5[C@H](O)[C@@H](O)[C@@H](O)O[C@@H]5CO)O[C@@H]4CO)O[C@@H]3CO)O[C@@H]2CO)[C@H](O)[C@@H](O)[C@@H]1N[C@H]1C=C(CO)[C@@H](O[C@H]2O[C@H](CO)[C@@H](O[C@H]3O[C@H](C)[C@@H](N[C@H]4C=C(CO)[C@@H](O[C@H]5O[C@H](CO)[C@@H](O[C@H]6O[C@H](C)[C@@H](N[C@H]7C=C(CO)[C@@H](O[C@H]8O[C@H](CO)[C@@H](O[C@H]9O[C@H](C)[C@@H](N[C@H]%10C=C(CO)[C@@H](O)[C@H](O)[C@H]%10O)[C@H](O)[C@H]9O)[C@H](O)[C@H]8O)[C@H](O)[C@H]7O)[C@H](O)[C@H]6O)[C@H](O)[C@H]5O)[C@H](O)[C@H]4O)[C@H](O)[C@H]3O)[C@H](O)[C@H]2O)[C@H](O)[C@H]1O	0.0416 µM
C[C@H]1O[C@H](O[C@H]2[C@H](O)[C@@H](O)[C@@H](O[C@H]3[C@H](O)[C@@H](O)[C@@H](O[C@H]4[C@H](O)[C@@H](O)[C@@H](O[C@H]5[C@H](O)[C@@H](O)[C@@H](O)O[C@@H]5CO)O[C@@H]4CO)O[C@@H]3CO)O[C@@H]2CO)[C@H](O)[C@@H](O)[C@@H]1N[C@H]1C=C(CO)[C@@H](O[C@H]2O[C@H](CO)[C@@H](O[C@H]3O[C@H](C)[C@@H](N[C@H]4C=C(CO)[C@@H](O)[C@H](O)[C@H]4O)[C@H](O)[C@H]3O)[C@H](O)[C@H]2O)[C@H](O)[C@H]1O	0.0147 µM
